High-throughput results as filed in PubChem.
PAFAH1B3 FP inh: inhibitors of human PAFAH1B3; recombinant PAFAH1B3, FP-rhodamine probe, fluorescence polarization; inhibition, % at 3.39 µM; actives 0.28% (n = 340,000); AID 492972;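 active means inhibition above the screen-wide average of all tested compounds plus 3 SD, cut at about 25% in these data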;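 further: 0% = enzyme with DMSO only and 100% = wells lacking PAFAH1B3 protein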
Target sequence (Q15102 whole entry, looked up): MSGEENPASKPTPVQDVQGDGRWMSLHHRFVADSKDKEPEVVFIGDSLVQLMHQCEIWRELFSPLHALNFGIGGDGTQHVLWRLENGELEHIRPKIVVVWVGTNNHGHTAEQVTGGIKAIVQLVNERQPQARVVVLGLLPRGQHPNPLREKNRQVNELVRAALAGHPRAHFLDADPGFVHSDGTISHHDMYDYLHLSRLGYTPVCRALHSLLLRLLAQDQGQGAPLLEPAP
pPAFAH FP inh: pPAFAH (human) enzyme inhibition | recombinant pPAFAH, FP-rhodamine probe fluorescence polarization | Q13093 | actives 1.5% (n = 330,000) | inhibition, % at 3.39 µM;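 active means inhibition above the mean inhibition across the screen plus 3 SD, cut at about 25% in these data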;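 further: inhibitors block binding of the rhodamine activity-based probe so polarization drops; 0% = enzyme with DMSO and 100% = wells lacking pPAFAH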
Target sequence (Q13093 whole entry, looked up): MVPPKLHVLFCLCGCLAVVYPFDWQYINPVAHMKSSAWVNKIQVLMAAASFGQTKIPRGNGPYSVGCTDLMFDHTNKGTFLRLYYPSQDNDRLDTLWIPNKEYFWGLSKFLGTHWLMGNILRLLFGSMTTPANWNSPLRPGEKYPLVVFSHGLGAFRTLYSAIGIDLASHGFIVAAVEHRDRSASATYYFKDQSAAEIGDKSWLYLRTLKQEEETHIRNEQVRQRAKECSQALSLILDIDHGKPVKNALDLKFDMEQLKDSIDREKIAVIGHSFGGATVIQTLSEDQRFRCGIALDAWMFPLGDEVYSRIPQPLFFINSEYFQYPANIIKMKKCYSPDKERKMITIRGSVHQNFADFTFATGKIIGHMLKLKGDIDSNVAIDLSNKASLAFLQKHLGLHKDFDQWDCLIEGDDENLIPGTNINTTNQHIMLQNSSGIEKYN
Apaf1 inhib: human Apaf-1 inhibition; O14727; reconstituted apoptosome caspase-3 activity, DEVD-Rh110 fluorescence; inhibition, % at 20 µM; actives 0.71% (n = 330,000); active means inhibition of at least 40% at 20 µM;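 further: plate controls were DMSO wells for no effect and DEVD-CHO caspase inhibitor wells for full effect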
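Material: biochemical Apaf-1 apoptosome reconstitution. Medium: Hepes buffer, pH 7.5. Also added: cytochrome c activation, bis-DEVD rhodamine 110 substrate. Timing: 30 min compound preincubation, 50 min activation, room temperature. Measured by: rhodamine 110 fluorescence at Ex 480/Em 540 nm.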
PAFAH2 inh: inhibitors of human PAFAH2 | actives 0.99% (n = 340,000) | inhibition, % at 3.39 µM | recombinant PAFAH2, FP-rhodamine activity probe, fluorescence polarization;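 active means inhibition above the mean over all tested compounds plus 3 SD, cut at about 30% in these data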;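 further: inhibitors block probe labeling of enzyme so polarization drops; 0% = enzyme with DMSO and 100% = wells lacking PAFAH2 protein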
PREPL inh: inhibits the human prolyl oligopeptidase-like enzyme | Q4J6C6 | recombinant PREPL, fluorescence polarization activity-based probe | inhibition, % at 5.96 µM | actives 0.68% (n = 320,000) | AID 2751; in the data active means inhibition above about 43%;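 further: 0% = enzyme with DMSO and 100% = wells lacking enzyme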
PAFAH1B2 inh: inhibitors of human PAFAH1B2; P68402; recombinant PAFAH1B2, FP-rhodamine activity probe, fluorescence polarization; inhibition, % at 3.39 µM; actives 1.2% (n = 340,000); AID 492953;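 active means inhibition above the mean of all tested compounds plus 3 SD, cut at about 24% in these data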;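 further: 0% = enzyme with DMSO and 100% = wells lacking PAFAH1B2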
Apaf-1 inh conf: confirmation of Apaf-1 inhibitors; reconstituted apoptosome, caspase-3 DEVD-Rh110 fluorescence; shares compounds with Apaf1 inhib; inhibition, % at 20 µM; actives 25% (n = 1,800);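 active means mean inhibition of at least 40% at 20 µM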;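 further: plate controls were DMSO wells for no effect and DEVD-CHO caspase inhibitor control wells for full effect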
Rh110 interf inh: counter-screen for Apaf-1 inhibitors: fluorescence interference | Rh110 fluorescence interference, quenched caspase reaction | 1,800 tested, under 10 active | AID 504615 | activation (fluorescence interference), % at 20 µM | shares compounds with Apaf1 inhib;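 active means signal rise of 40% or more at 20 µM, treated as a fluorescence artifact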
Apaf1 inh interf: shows fluorescence interference in the Apaf-1 inhibitor assay format; shares compounds with Apaf1 inhib; fluorescence interference counterscreen, Apaf-1 assay format; IC50, µM; 460 tested, under 10 active; AID 588538; call rule not given here
The depositor's hits bear a star; . = not tested or not shown. A selection: hits, their analogues and other compounds. The true share with any hit is near 3.5%.

SMILES	PAFAH1B3 FP inh	pPAFAH FP inh	Apaf1 inhib	PAFAH2 inh	PREPL inh	PAFAH1B2 inh	Apaf-1 inh conf	Rh110 interf inh	others
c1ccc(Nc2nc(NCC3CCCO3)c3ccccc3n2)cc1 (centres undefined)	3.1	6.5	13.3	-1.2	9.3	5.3	.	.
COc1c(C=NNC(N)=O)c(OC)c(OC)c2c1CCO2	8.1	.	.	3.4	.	4.7	.	.
CC(C)[C@@H](C(=O)NCC1CCCO1)N1C(=O)N2CCc3c([nH]c4ccccc34)[C@@]2(C)C1=O (some centres undefined)	2.2	1.9	8.6	-0.8	20.8	3.6	.	.
CC(=O)c1ccc2c(c1)c(C#N)c1ccccc1[n+]2[O-]	4.5	.	73.9*	0.6	.	3.5	42.3*	2.2	Apaf1 inh interf=>100
COc1ccc(S(=O)(=O)Nc2ccccc2C(=O)Nc2nc(-c3ccc(F)cc3)cs2)cc1OC	4.5	15.4	0.1	17.3	13.2	15.6	.	.
Cc1ccc(-c2nn3c(C)nnc3c3ccccc23)cc1S(=O)(=O)NCc1ccco1	3.3	7.3	43.5*	7.9	-3.7	-1.6	61.2*	4.8	Apaf1 inh interf=>100
CC(C)OP(=O)(OC(C)C)C(Nc1ccccn1)c1ccc(F)cc1 (centres undefined)	-0.8	-8.8	54.9*	-3.2	-2.7	1.4	12.2	1.4
Cc1ccc(NS(=O)(=O)c2c(C(=O)N3CCOCC3)c(C)n(C)c2C)cc1C	2.5	3.5	-5.5	8.9	-7.0	3.8	.	.
FC(F)(F)c1cc(CO[C@@H]2CCCN[C@@H]2c2ccccc2)cc(C(F)(F)F)c1	-1.6	1.7	47.3*	3.0	20.6	3.7	9.9	7.6
C#CCOCCOCCOCCNc1nc(N2CCN(C(=O)CCCCCCCCCCNC(=O)Cn3cc(C[C@@H](C)O)nn3)CC2)nc(N2CCN(C(=O)CCCCCCCCCCNC(=O)[C@@H]([C@H](C)CC)n3cc(CCCCCN)nn3)CC2)n1	13.7	6.6	53.7*	-12.3	42.2	4.0	49.7*	13.2	Apaf1 inh interf=>100
N#Cc1ccsc1NC(=O)c1cccc([N+](=O)[O-])c1	4.4	8.6	-10.1	2.9	0.4	3.4	.	.
COc1cc(C(=O)NNC(=O)CNC(=O)C2CCCCC2)ccc1OC(C)C	4.7	-2.3	10.3	1.9	17.7	-1.1	.	.
Cn1cncc1C#Cc1ccc2cc(CCO)oc(=O)c2c1	9.3	1.5	-4.7	-4.3	0.2	6.7	.	.
Cc1ccc(NC2=C/C(=N\S(=O)(=O)c3cccs3)c3ccccc3C2=O)c(C)c1	64.8*	29.3*	95.0*	34.4*	34.5	30.2*	94.8*	-1.0	Apaf1 inh interf=>100
Cc1ccc2[nH]c(=O)c(CN(CCCN(C)C)C(=O)Nc3ccc(F)cc3)cc2c1	3.5	6.1	1.6	-3.6	-26.8	0.8	.	.
NC1=NC[C@H](Cc2ccc(O)cc2)N1CCC12CC3CC(CC(C3)C1)C2	4.0	-11.4	49.4*	-0.1	12.4	-1.7	12.0	4.8
Cc1cc([N+](=O)[O-])c(C)cc1-c1ccc(/C=N/NC(=O)c2cccnc2)o1	-0.4	12.1	55.3*	5.4	16.3	8.2	38.1	5.3
COc1cccc(N=Nc2c(N)[nH][nH]c2=O)c1	11.8	-2.8	2.7	2.4	2.7	6.3	.	.
O=C(NCc1cccs1)c1cccc(S(=O)(=O)N2CCCCC2)c1	10.5	3.7	54.8*	4.8	-1.6	5.0	14.7	5.2
COC(=O)C1=C(C)N(CC2CC2)C(=NCc2cc(OC)c(OC)c(OC)c2)N[C@H]1c1ccccc1	-0.5	2.7	-4.0	0.0	8.7	4.7	.	.
CCN(CC)CCn1c(SCC(=O)Nc2ccc3c(c2)CCC3)nc2ccccc2c1=O	-5.8	2.4	50.9*	5.7	17.3	24.9*	7.3	8.1
CC(=O)N[C@@H](Cc1c[nH]c2ccccc12)C(=O)NC1CCCc2ccccc21 (some centres undefined)	-3.1	2.7	5.4	-3.4	18.3	5.8	.	.
CCCCCCCCCn1c2c(c(=N)c3c1CCC3)CCCC2	.	.	51.1*	.	.	.	19.6	9.2
CCN(CC(=O)Nc1ccc2c(c1)OCCO2)C(=O)/C=C/c1ccc(OC)cc1OC	1.9	4.9	64.0*	-4.6	17.6	-0.5	37.3	15.4
O=C1c2ccccc2[C@@H]2C[C@H]3O[C@H]3CCN12	5.2	-2.3	4.0	1.5	.	5.6	.	.
SMILES	PAFAH1B3 FP inh	pPAFAH FP inh	Apaf1 inhib	PAFAH2 inh	PREPL inh	PAFAH1B2 inh	Apaf-1 inh conf	Rh110 interf inh	others
COC(=O)C1=C(C)N(Cc2ccccc2)C(=NCc2cc(OC)c(OC)c(OC)c2)N[C@H]1c1ccc(Br)cc1	-3.6	-6.9	54.5*	-0.5	39.7	3.0	10.6	7.4
Cc1ccc(S(=O)(=O)c2nnn3c2nc(N2CCC(C(N)=O)CC2)c2ccccc23)cc1	2.8	-3.9	0.8	1.4	2.6	-4.4	.	.
O=c1[nH]c(C2CCN(S(=O)(=O)c3ccc(C(F)(F)F)cc3)CC2)nc2c1nnn2Cc1ccc(F)cc1	-7.4	3.2	41.2*	7.7	-0.4	8.5	29.9	-9.6
COc1cc(/C=C/c2cc[n+](C)cc2)ccc1OCC(=O)Nc1ccc(Cl)c(Cl)c1	1.3	-2.0	73.0*	-8.9	19.2	0.0	45.5*	5.6	Apaf1 inh interf=>100
c1ccc2c(c1)CC/C2=N/Nc1nc2ccccc2[nH]1	8.8	10.3	57.1*	8.1	39.0	1.8	12.0	4.0
COC(=O)CCC(=O)OC1(C)C(=O)C=C2C=C(C3CC3)N(CC3CC3)C=C2C1=O (centres undefined)	11.1	8.1	56.8*	2.6	18.6	7.1	36.6	2.6
CN(C(=S)Nc1ccccc1)c1ccccc1	2.8	1.8	2.1	2.5	20.2	6.1	.	.
Nc1ccc2nn(-c3cccc4ccccc34)nc2c1	13.5	-9.1	96.1*	6.2	11.1	0.1	75.3*	11.6	Apaf1 inh interf=>100
O=C(Cn1cnc2c(NCc3ccccc3)ncnc21)NCCCc1ccccc1	6.9	9.2	8.1	5.0	.	8.5	.	.
CC(C)(C)c1ccc(S(=O)(=O)CC(O)CSc2nc3c(cc2C#N)CCCC3)cc1 (centres undefined)	5.2	9.1	35.4	5.7	-5.7	7.9	.	.
CCc1cc2c(SCC(=O)N3CC(=O)Nc4ccccc43)ncnc2s1	-4.1	0.3	55.1*	-4.6	8.3	3.0	20.2	7.2
O=C1c2ccccc2NC(c2ccccc2F)N1NS(=O)(=O)c1ccccc1 (centres undefined)	9.4	-6.7	12.8	5.0	11.1	4.7	.	.
